Tests used:
Format in all cases: functional
HL-60 = test: Percent differentiation of human promyelocytic leukemia (HL60) cells at 10e -6M concentration in culture medium
How it was run: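 HL60 cells in RPMI-1640 with 10% FBS, 2 mM L-glutamine and gentamycin were exposed for 4 days to compound at 10⁻⁶ M final, diluted from a DMSO stock, at 1×10^5 cells/mL. Differentiation was scored by NBT reduction: 30 min at 37 °C with 0.2% NBT plus 200 ng/mL PMA. At least 200 cells were counted by light microscopy, blue cells scored as differentiated.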

P19 [1] = test: Percent aggregation of mouse embryonal carcinoma (P19) cells 10e-6 M concentration in culture medium
How it was run: (§1)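 P19 mouse embryonal carcinoma cells grown in α-MEM with 7.5% calf serum, 2.5% fetal calf serum and gentamycin at 37 °C, 5% CO2. Cells trypsinized, replated at 2×10^5 cells/mL, dosed from DMSO stock at 10⁻⁶ M final, redosed with fresh medium after 2 days, diluted 3 days later and counted 2 days after that. Read-out is percent of aggregates with neural outgrowth. Run in triplicate.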

P19 [2] = test: percent aggregation of mouse embryonal carcinoma (P19) cells 10e -6M concentration in culture medium; how it was run: as §1

Row | SMILES | Differentiation (HL-60) [%] | Aggregates (P19 [1]) [%] | Aggregation (P19 [2]) [%]
1 | CC1(C)CCC(C)(C)c2nc(C(=O)Nc3cccc(C(=O)O)c3)cnc21 | 2 | 1 | –
2 | CC1(C)CC(C)(C)c2nc(C(=O)Nc3ccc(C(=O)O)c(Cl)c3)cnc21 | 67 | 60 | –
3 | CC1(C)CC(C)(C)c2nc(C(=O)Nc3cccc(C(=O)O)c3)cnc21 | 0 | 0 | –
4 | COc1cc(C(=O)O)ccc1NC(=O)c1cnc2c(n1)C(C)(C)CC2(C)C | 6 | 0 | –
5 | CC1(C)CC(C)(C)c2nc(C(=O)Nc3ccc(C(=O)O)cc3)cnc21 | 46 | 67 | –
6 | COc1cc(C(=O)O)ccc1NC(=O)/C=C(C)/C=C/C1=C(C)CCCC1(C)C | 9 | 2 | –
7 | COC(=O)c1ccc(NC(=O)c2cnc3c(n2)C(C)(C)CC3(C)C)cc1Cl | 69 | 50 | –
8 | CC1=C(/C=C/C(C)=C/C(=O)N(C)c2ccc(C(=O)O)cc2)C(C)(C)CCC1 | 4 | 1 | –
9 | CC1=C(/C=C/C(C)=C/C(=O)Nc2ccc(C(=O)O)cc2)C(C)(C)CCC1 | 79 | 68 | –
10 | COC(=O)c1ccc(N(C)C(=O)c2cnc3c(n2)C(C)(C)CC3(C)C)cc1 | 7 | 0 | –
11 | CN(C(=O)c1cnc2c(n1)C(C)(C)CCC2(C)C)c1ccc(C(=O)O)cc1 | 15 | 0 | –
12 | COC(=O)c1ccc(Cl)c(NC(=O)c2cnc3c(n2)C(C)(C)CCC3(C)C)c1 | 7 | 0 | –
13 | COC(=O)c1ccc(NC(=O)c2cnc3c(n2)C(C)(C)CCC3(C)C)cc1Cl | 47 | 74 | –
14 | COC(=O)c1cccc(NC(=O)c2cnc3c(n2)C(C)(C)CC3(C)C)c1 | 0 | 2 | –
15 | COC(=O)c1ccc(Cl)c(NC(=O)c2cnc3c(n2)C(C)(C)CC3(C)C)c1 | 4 | 0 | –
16 | COC(=O)c1cc(NC(=O)c2cnc3c(n2)C(C)(C)CC3(C)C)cc(C(=O)OC)c1 | 4 | 1 | –
17 | COC(=O)c1ccc(OC)c(NC(=O)c2cnc3c(n2)C(C)(C)CCC3(C)C)c1 | 0 | 0 | –
18 | COC(=O)c1cccc(NC(=O)c2cnc3c(n2)C(C)(C)CCC3(C)C)c1 | 6 | 0 | –
19 | CC1(C)CCC(C)(C)c2nc(C(=O)Oc3ccc(C(=O)O)cc3)cnc21 | 47 | – | 0
20 | COc1ccc(C(=O)O)cc1NC(=O)c1cnc2c(n1)C(C)(C)CC2(C)C | 3 | 0 | –
21 | COC(=O)c1ccc(NC(=O)c2cnc3c(n2)C(C)(C)CCC3(C)C)cc1 | 76 | 75 | –
22 | COC(=O)c1ccc(NC(=O)c2cnc3c(n2)C(C)(C)CC3(C)C)cc1 | 43 | 52 | –
23 | CC1(C)CC(C)(C)c2nc(C(=O)Nc3cc(C(=O)O)cc(C(=O)O)c3)cnc21 | 2 | 2 | –
24 | COc1cc(C(=O)O)ccc1NC(=O)c1cnc2c(n1)C(C)(C)CCC2(C)C | 30 | 0 | –
25 | COC(=O)c1cc(NC(=O)c2cnc3c(n2)C(C)(C)CCC3(C)C)cc(C(=O)OC)c1 | 2 | 0 | –
26 | COC(=O)c1ccc(NC(=O)c2cnc3c(n2)C(C)(C)CC3(C)C)c(OC)c1 | 13 | 0 | –
27 | COC(=O)c1ccc(OC)c(NC(=O)c2cnc3c(n2)C(C)(C)CC3(C)C)c1 | 1 | 0 | –
28 | CC1(C)CCC(C)(C)c2nc(C(=O)Nc3ccc(C(=O)O)cc3)cnc21 | 73 | 70 | –
29 | CC1(C)CC(C)(C)c2nc(C(=O)Nc3cc(C(=O)O)ccc3Cl)cnc21 | 20 | 2 | –
30 | CC1=C(/C=C/C(C)=C/C=C/C(C)=C/C(=O)O)C(C)(C)CCC1 [TRETINOIN] | 91 | – | 86

Source: ChEMBL document CHEMBL1131054, “Synthesis and structure-activity relationships of 2-pyrazinylcarboxamidobenzoates and beta-ionylideneacetamidobenzoates with retinoidal activity” (1998)
